The values below come from paper PMC7704577 (Bioorganic & medicinal chemistry letters, 2020).

The target of assay [1] is MC1 receptor (B16/F10 melanoma cells) (Mus musculus, UniProt Q01727). The assay can be described thus: In vitro competitive receptor binding assay on B16/F10 melanoma cells. The gist of the method:
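Competitive displacement on intact B16/F10 cells (0.5×10^5/well, n = 3; assay run in triplicate): 2 h at 25 °C with ~30,000 cpm 125I-(Tyr2)-NDP-MSH plus 10−12 to 10−5 M test peptide in MEM binding medium (25 mM HEPES pH 7.4, 0.2% BSA, 0.3 mM 1,10-phenanthroline). Cells rinsed twice in ice-cold 0.2% BSA/PBS, lysed in 1 N NaOH 5 min, gamma-counted; IC50 by curve fit.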

For assay [2], the system named is MC1R. Particulars: no reference given; cited from earlier work.

Bridge positions count the residues as written; N and C are the ends. Square brackets hold non-standard residues; d marks the D form. Peptide text beside a SMILES is read from it. * marks the point of attachment. NODAGA = O=C(O)CN1CCN(CC(=O)O)CCN(C(CCC(=O)*)C(=O)O)CC1; Nle = CCCC[C@H](N)C(=O)O

Chain of MC1 receptor (B16/F10 melanoma cells) (Q01727 whole entry): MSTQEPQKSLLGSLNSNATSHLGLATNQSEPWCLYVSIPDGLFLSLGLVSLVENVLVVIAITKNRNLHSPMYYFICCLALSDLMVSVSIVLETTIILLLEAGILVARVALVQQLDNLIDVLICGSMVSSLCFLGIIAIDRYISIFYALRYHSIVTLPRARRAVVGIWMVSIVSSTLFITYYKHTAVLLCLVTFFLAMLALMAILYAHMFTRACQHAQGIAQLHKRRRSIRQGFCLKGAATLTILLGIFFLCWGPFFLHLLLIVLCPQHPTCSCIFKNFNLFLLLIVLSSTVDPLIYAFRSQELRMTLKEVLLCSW

In assay [1], `CCCC[C@H](NC(=O)CNC(=O)CNC(=O)CCC(C(=O)O)N1CCN(CC(=O)O)CCN(CC(=O)O)CC1)C(=O)N[C@H]1CC(=O)NCCCC[C@@H](C(N)=O)NC(=O)[C@H](Cc2c[nH]c3ccccc23)NC(=O)[C@H](CCCNC(=N)N)NC(=O)[C@@H](Cc2ccccc2)NC(=O)[C@H](Cc2c[nH]cn2)NC1=O` (stereo partly drawn) [NODAGA-GGNle-CycMSHhex, 1,4,7-triazacyclononane,1-gluteric acid-4,7-acetic acid-GlyGlyNle-c[Asp-His-DPhe-Arg-Trp-Lys]-CONH2] ({NODAGA}-GG[Nle]DH[dF]RWK-NH2; lactam 4-9) gave an IC50 of 0.87 ± 0.12 nM.
On to [Nle^4, D-Phe^7]-α-MSH [NDP-MSH], for which the “MC1R binding affinity” value in assay [2] is reported as “sub-nanomolar MC1R binding affinity”.
